{
  "source": "ChEMBL document CHEMBL1128429",
  "about": "“Synthesis and structure-activity relationships of 6-heterocyclic-substituted purines as inactivation modifiers of cardiac sodium channels” (J Med Chem, 1995)",
  "key": {"[1]": {"assay": "Effective concentration against Xenopus oocytes expressing guinea pig heart Na channel", "format": "functional, cell-based, Cavia porcellus", "conditions": "oocyte", "procedure,_shortened": "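Guinea pig heart RNA in Xenopus oocytes, voltage clamp at 21–23 °C, integral taken at −10 mV. Three or more concentrations, n ≥ 3 each, one per oocyte. Pooled percent-change data plotted semilogarithmically; EC50 (nM giving 50% integral increase) obtained by linear regression over the range lacking significant current block.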"}, "[2]": {"organism": "Oryctolagus cuniculus", "assay": "Concentration which increased contractility by 20% in rabbit", "format": "functional", "procedure,_shortened": "(§1)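 Langendorff-perfused rabbit heart, 45 min equilibration, then five cumulative concentrations with 15 min exposure each. Contractility read as dP/dt; the nanomolar concentration raising it by 20% was derived from the concentration–response curve. Repeated-measures ANOVA, mean change from control ± SEM.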"}, "[3]": {"organism": "Oryctolagus cuniculus", "assay": "Antiarrhythmic activity was determined by measuring the concentration that produced a 20 ms increase in ERP", "format": "functional, Heart", "procedure,_shortened": "(§2)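 Langendorff-perfused rabbit heart, equilibrated 45 min before control. ERP measured after 15 min exposure to each of five cumulative concentrations: single premature stimulus scanning diastole at twice threshold. Concentration giving a 20 ms ERP increase taken from the concentration–response curve; repeated-measures ANOVA, mean change ± SEM.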"}, "[4]": {"assay": "Effective concentration against Xenopus oocytes expressing human heart Na channel", "format": "functional, cell-based", "conditions": "oocyte", "procedure,_shortened": "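HH1 human cardiac Na channel cRNA in oocytes; perfusate Na 140 mM, 21–23 °C, integral taken at −20 mV. At least three concentrations, n ≥ 3 each, single concentration per oocyte. Pooled data gave the EC50 (nM producing 50% integral increase) by linear regression over the lower, non-blocking range.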"}, "[5]": {"assay": "Inactivation processes of human heart Na channel expressed in Xenopus oocytes as increase in current at 10 uM", "format": "functional, Oocyte", "procedure,_shortened": "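Oocytes injected with cRNA transcribed from human cardiac Na channel (HH1) cDNA. Two-microelectrode voltage clamp at 21–23 °C, perfusion buffer with Na raised to 140 mM. Current integrated at −20 mV after the capacity transient settled. Single 10 μM exposure per oocyte; percent change in integral versus control, ± SEM.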"}, "[6]": {"system": "Sodium channel protein type 5 subunit alpha (Cavia porcellus)", "assay": "Inactivation process of guinea pig cardiac Na channels expressed in xenopus oocytes was determined by measuring increase in current integral in presence of compound versus control at 10 uM", "conditions": "oocyte"}, "[7]": {"organism": "Oryctolagus cuniculus", "assay": "Antiarrhythmic activity was determined by measuring the concentration that produced a 20 ms increase in ERP; no effect at </= 3", "format": "functional, organism-based", "conditions": "Heart", "procedure,_shortened": "as §2"}, "[8]": {"organism": "Oryctolagus cuniculus", "assay": "Concentration which increased contractility by 20% in rabbit; Negative inotropic effect observed", "format": "functional, organism-based", "procedure,_shortened": "as §1"}, "[9]": {"organism": "Cavia porcellus", "assay": "Effect on inactivation processes of guinea pig cardiac Na channels expressed in Xenopus oocytes was determined by measuring the increase in current integral in the presence of compound Vs control at 10 uM", "format": "functional", "procedure,_shortened": "(§3)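 Guinea pig heart RNA injected into defolliculated stage V–VI Xenopus oocytes; two-microelectrode voltage clamp at 21–23 °C with standard HEPES buffer perfusion, pH 7.5. Current integrated at the I–V peak (−10 mV) after the capacity transient settled. One test concentration (10 μM) per oocyte; percent change in integral calculated against that oocyte's control, reported ± SEM.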"}, "[10]": {"organism": "Oryctolagus cuniculus", "assay": "Concentration which increased contractility by 20% in rabbit; no effect at </=3 uM", "format": "functional, organism-based", "procedure,_shortened": "as §1"}, "[11]": {"organism": "Oryctolagus cuniculus", "assay": "Concentration which increased contractility by 20% in rabbit; no effect", "format": "functional, organism-based", "procedure,_shortened": "as §1"}, "[12]": {"system": "Oocyte", "assay": "Inactivation of guinea pig cardiac Na channel expressed in Xenopus oocytes as increased current at 10 uM; insoluble", "format": "functional, cell-based", "conditions": "Cavia porcellus", "procedure,_shortened": "as §3"}},
  "note": "pEC50: −log10 of the molar value. Calls of active or inactive are those of the source.",
  "data": [
    {"smiles": "O[C@@H](CN1CCN(C(c2ccccc2)c2ccccc2)CC1)Cn1cnc(-c2ccccc2)c2ncnc1-2", "values": [
      {"measurement": "pEC50", "setting": "[1]", "result": 6.80},
      {"measurement": "dP/dt", "setting": "[2]", "result": 434, "unit": "nM"},
      {"measurement": "EC20", "setting": "[3]", "result": 141, "unit": "nM"},
      {"measurement": "pEC50", "setting": "[4]", "result": 5.80},
      {"measurement": "Change", "setting": "[5]", "result": 201, "unit": "%"},
      {"measurement": "Change", "setting": "[6]", "result": 378, "unit": "%"}
    ]},
    {"smiles": "Cc1cn(-c2ncnc3c2ncn3CC(O)CN2CCN(C(c3ccccc3)c3ccccc3)CC2)cn1", "note": "(stereo unspecified)", "values": [
      {"measurement": "pEC50", "setting": "[1]", "result": "< 5.52"},
      {"measurement": "EC20", "setting": "[7]", "result": "inactive"},
      {"measurement": "Change", "setting": "[6]", "result": 126, "unit": "%"}
    ]},
    {"smiles": "OC(CN1CCN(C(c2ccccc2)c2ccccc2)CC1)Cn1cnc2c(-n3cncn3)ncnc21", "note": "(stereo unspecified)", "values": [
      {"measurement": "pEC50", "setting": "[1]", "result": 6.69},
      {"measurement": "dP/dt", "setting": "[2]", "result": 60, "unit": "nM"},
      {"measurement": "EC20", "setting": "[3]", "result": 57, "unit": "nM"},
      {"measurement": "Change", "setting": "[6]", "result": 1664, "unit": "%"}
    ]},
    {"smiles": "Nc1ncnc2c1ncn2CC(O)CN1CCN(C(c2ccccc2)c2ccccc2)CC1", "note": "(stereo unspecified)", "values": [
      {"measurement": "pEC50", "setting": "[1]", "result": 5.85},
      {"measurement": "dP/dt", "setting": "[2]", "result": 128, "unit": "nM"},
      {"measurement": "EC20", "setting": "[3]", "result": 307, "unit": "nM"},
      {"measurement": "Change", "setting": "[6]", "result": 212, "unit": "%"}
    ]},
    {"smiles": "O[C@H](CN1CCN(C(c2ccccc2)c2ccccc2)CC1)Cn1cnc2c(-n3cccc3)ncnc21", "values": [
      {"measurement": "EC20", "setting": "[7]", "result": "inactive"},
      {"measurement": "dP/dt", "setting": "[8]", "result": "inactive"},
      {"measurement": "Change", "setting": "[6]", "result": 21, "unit": "%"}
    ]},
    {"smiles": "OC(CN1CCN(C(c2ccccc2)c2ccccc2)CC1)Cn1cnc2cncnc21", "note": "(stereo unspecified)", "values": [
      {"measurement": "pEC50", "setting": "[1]", "result": 6.10},
      {"measurement": "dP/dt", "setting": "[2]", "result": 110, "unit": "nM"},
      {"measurement": "EC20", "setting": "[3]", "result": 95, "unit": "nM"},
      {"measurement": "Change", "setting": "[6]", "result": 288, "unit": "%"}
    ]},
    {"smiles": "OC(CN1CCN(C(c2ccccc2)c2ccccc2)CC1)Cn1cnc2c(-n3ccnc3)ncnc21", "note": "(stereo unspecified)", "values": [
      {"measurement": "pEC50", "setting": "[1]", "result": 6.20},
      {"measurement": "dP/dt", "setting": "[2]", "result": 46, "unit": "nM"},
      {"measurement": "EC20", "setting": "[3]", "result": 27, "unit": "nM"},
      {"measurement": "Change", "setting": "[6]", "result": 680, "unit": "%"}
    ]},
    {"smiles": "O[C@@H](CN1CCN(C(c2ccccc2)c2ccccc2)CC1)Cn1cnc2c(-n3cccn3)ncnc21", "values": [
      {"measurement": "pEC50", "setting": "[1]", "result": 7.00},
      {"measurement": "dP/dt", "setting": "[2]", "result": 40, "unit": "nM"},
      {"measurement": "EC20", "setting": "[3]", "result": 18, "unit": "nM"},
      {"measurement": "pEC50", "setting": "[4]", "result": 6.05},
      {"measurement": "Change", "setting": "[5]", "result": 540, "unit": "%"},
      {"measurement": "Change", "setting": "[6]", "result": 1226, "unit": "%"}
    ]},
    {"smiles": "Cc1cnn(-c2ncnc3c2ncn3CC(O)CN2CCN(C(c3ccccc3)c3ccccc3)CC2)c1", "note": "(stereo unspecified)", "values": [
      {"measurement": "pEC50", "setting": "[1]", "result": 6.23},
      {"measurement": "dP/dt", "setting": "[2]", "result": 300, "unit": "nM"},
      {"measurement": "EC20", "setting": "[3]", "result": 216, "unit": "nM"},
      {"measurement": "Change", "setting": "[6]", "result": 868, "unit": "%"}
    ]},
    {"smiles": "OC(CN1CCN(C(c2ccccc2)c2ccccc2)CC1)Cn1cnc2c(-n3cccn3)ncnc21", "note": "(stereo unspecified)", "values": [
      {"measurement": "pEC50", "setting": "[1]", "result": 6.80},
      {"measurement": "dP/dt", "setting": "[2]", "result": 40, "unit": "nM"},
      {"measurement": "EC20", "setting": "[3]", "result": 81, "unit": "nM"},
      {"measurement": "Change", "setting": "[6]", "result": 372, "unit": "%"}
    ]},
    {"smiles": "OC(CN1CCN(C(c2ccccc2)c2ccccc2)CC1)Cn1cnc2c(-c3ccc4ccccc4c3)ncnc21", "note": "(stereo unspecified)", "values": [
      {"measurement": "Change", "setting": "[9]", "result": -66, "unit": "%"}
    ]},
    {"smiles": "N#Cc1cc2c(OCC(O)CN3CCN(C(c4ccccc4)c4ccccc4)CC3)cccc2[nH]1", "note": "(stereo unspecified)", "values": [
      {"measurement": "pEC50", "setting": "[1]", "result": 5.72},
      {"measurement": "EC20", "setting": "[3]", "result": 430, "unit": "nM"},
      {"measurement": "pEC50", "setting": "[4]", "result": 5.64},
      {"measurement": "Change", "setting": "[5]", "result": 174, "unit": "%"},
      {"measurement": "dP/dt", "setting": "[10]", "result": "inactive"},
      {"measurement": "Change", "setting": "[6]", "result": 239, "unit": "%"}
    ]},
    {"smiles": "O[C@@H](CN1CCN(C(c2ccccc2)c2ccccc2)CC1)Cn1cnc2c(-c3ccccc3)ncnc21", "values": [
      {"measurement": "pEC50", "setting": "[1]", "result": 6.28},
      {"measurement": "EC20", "setting": "[3]", "result": 425, "unit": "nM"},
      {"measurement": "pEC50", "setting": "[4]", "result": 5.70},
      {"measurement": "Change", "setting": "[5]", "result": 128, "unit": "%"},
      {"measurement": "dP/dt", "setting": "[11]", "result": "inactive"},
      {"measurement": "Change", "setting": "[6]", "result": 413, "unit": "%"}
    ]},
    {"smiles": "N#Cc1ncnc2c1ncn2CC(O)CN1CCN(C(c2ccccc2)c2ccccc2)CC1", "note": "(stereo unspecified)", "values": [
      {"measurement": "pEC50", "setting": "[1]", "result": 6.40},
      {"measurement": "dP/dt", "setting": "[2]", "result": 250, "unit": "nM"},
      {"measurement": "EC20", "setting": "[3]", "result": 260, "unit": "nM"},
      {"measurement": "Change", "setting": "[6]", "result": 1328, "unit": "%"}
    ]},
    {"smiles": "OC(CN1CCN(C(c2ccc(Cl)cc2)c2ccc(Cl)cc2)CC1)Cn1cnc2c(-n3cccc3)ncnc21", "note": "(stereo unspecified)", "values": [
      {"measurement": "Change", "setting": "[12]", "result": "Insoluble"}
    ]},
    {"smiles": "O[C@@H](CN1CCN(C(c2ccccc2)c2ccccc2)CC1)Cn1cnc(-n2cccc2)c2ncnc1-2", "values": [
      {"measurement": "pEC50", "setting": "[1]", "result": 7.07},
      {"measurement": "dP/dt", "setting": "[2]", "result": 377, "unit": "nM"},
      {"measurement": "EC20", "setting": "[3]", "result": 43, "unit": "nM"},
      {"measurement": "pEC50", "setting": "[4]", "result": 6.54},
      {"measurement": "Change", "setting": "[5]", "result": 540, "unit": "%"},
      {"measurement": "Change", "setting": "[6]", "result": 711, "unit": "%"}
    ]}
  ]
}
